Laboratory results from ChEMBL document CHEMBL3091328, “Synthesis, DNA-binding abilities and anticancer activities of triazole-pyrrolo[2,1-c][1,4]benzodiazepines hybrid scaffolds” (Bioorg Med Chem Lett, 2013).
Active and inactive are the calls of the source. No cut-off for these calls is given here.

test system: not listed separately; assay: Cytotoxicity against human skin fibroblasts assessed as cell survival at 5 uM after 24 hrs by MTT assay relative to control; design: species or system Skin fibroblast; conditions: read-out: Survival
Outline: (§1)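 Cells exposed to agent at 5 µM for 24 h, then growth and viability measured by MTT assay. Survival given as percent of untreated control.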

Row | Structure (SMILES) | viability at 24 h, 5 µM [%]
1 | COc1ccc(-c2cn(C/C=C/COc3cc4c(cc3OC)C(=O)N3CCC[C@H]3C=N4)nn2)cc1 | 104
2 | COc1cccc(-c2cn(C/C=C/COc3cc4c(cc3OC)C(=O)N3CCC[C@H]3C=N4)nn2)c1 | 107
3 | COc1cc2c(cc1OC/C=C/Cn1cc(-c3ccccc3)nn1)N=C[C@@H]1CCCN1C2=O | 93

test system: A-375; assay: Cytotoxicity against human A375 cells assessed as cell survival at 1 to 5 uM after 12 hrs by MTT assay relative to control; assay type: functional, cell-based; conditions: not given
Outline: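 A375 cells seeded at 10,000 per well, attached overnight, then exposed in triplicate to 0, 1, 3 or 5 μM for 0, 12 or 24 h; viability by MTT absorbance versus untreated control; IC50 taken as mean of dose-response curves from three experiments.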

Row | Structure (SMILES) | Activity
4 | COc1ccc(-c2cn(C/C=C/COc3cc4c(cc3OC)C(=O)N3CCC[C@H]3C=N4)nn2)cc1 | inactive
5 | COc1cccc(-c2cn(C/C=C/COc3cc4c(cc3OC)C(=O)N3CCC[C@H]3C=N4)nn2)c1 | inactive
6 | COc1cc2c(cc1OC/C=C/Cn1cc(-c3ccccc3)nn1)N=C[C@@H]1CCCN1C2=O | inactive

test system: A-375; assay: Cell cycle arrest in human A375 cells assessed as accumulation at G2/M phase after 24 hrs by propidium iodide staining-based flow cytometry (reference value: 15.2 +/- 0.6%); assay type: functional; conditions: not given

Row | Structure (SMILES) | Activity [%]
7 | COc1ccc(-c2cn(C/C=C/COc3cc4c(cc3OC)C(=O)N3CCC[C@H]3C=N4)nn2)cc1 | 5.1
8 | COc1cccc(-c2cn(C/C=C/COc3cc4c(cc3OC)C(=O)N3CCC[C@H]3C=N4)nn2)c1 | 3.5
9 | COc1cc2c(cc1OC/C=C/Cn1cc(-c3ccccc3)nn1)N=C[C@@H]1CCCN1C2=O | 5.5

test system: A549; assay: Cytotoxicity against human A549 cells assessed as cell survival at 5 uM after 24 hrs by MTT assay relative to control; assay type: functional; conditions: A549, 24 h, read-out: Survival; outline: as §1

Row | Structure (SMILES) | viability at 5 µM [%]
10 | COc1ccc(-c2cn(C/C=C/COc3cc4c(cc3OC)C(=O)N3CCC[C@H]3C=N4)nn2)cc1 | 81
11 | COc1cccc(-c2cn(C/C=C/COc3cc4c(cc3OC)C(=O)N3CCC[C@H]3C=N4)nn2)c1 | 86
12 | COc1cc2c(cc1OC/C=C/Cn1cc(-c3ccccc3)nn1)N=C[C@@H]1CCCN1C2=O | 70

test system: A-375; assay: Cell cycle arrest in human A375 cells assessed as accumulation at S phase after 24 hrs by propidium iodide staining-based flow cytometry (reference value: 11.8 +/- 0.1%); assay type: functional; conditions: not given

Row | Structure (SMILES) | Activity [%]
13 | COc1ccc(-c2cn(C/C=C/COc3cc4c(cc3OC)C(=O)N3CCC[C@H]3C=N4)nn2)cc1 | 7.4
14 | COc1cccc(-c2cn(C/C=C/COc3cc4c(cc3OC)C(=O)N3CCC[C@H]3C=N4)nn2)c1 | 7.5
15 | COc1cc2c(cc1OC/C=C/Cn1cc(-c3ccccc3)nn1)N=C[C@@H]1CCCN1C2=O | 9.7

test system: B16; assay: Cytotoxicity against mouse B16 cells assessed as cell survival at 5 uM after 24 hrs by MTT assay relative to control; assay type: functional; conditions: B16, 24 h, read-out: Survival; outline: as §1

Row | Structure (SMILES) | viability at 5 µM [%]
16 | COc1ccc(-c2cn(C/C=C/COc3cc4c(cc3OC)C(=O)N3CCC[C@H]3C=N4)nn2)cc1 | 75.2
17 | COc1cccc(-c2cn(C/C=C/COc3cc4c(cc3OC)C(=O)N3CCC[C@H]3C=N4)nn2)c1 | 107
18 | COc1cc2c(cc1OC/C=C/Cn1cc(-c3ccccc3)nn1)N=C[C@@H]1CCCN1C2=O | 33.9

test system: A-375; assay: Cell cycle arrest in human A375 cells assessed as accumulation at G1 phase after 24 hrs by propidium iodide staining-based flow cytometry (reference value: 65.3 +/- 0.1%); assay type: functional; conditions: not given

Row | Structure (SMILES) | Activity [%]
19 | COc1ccc(-c2cn(C/C=C/COc3cc4c(cc3OC)C(=O)N3CCC[C@H]3C=N4)nn2)cc1 | 73.6
20 | COc1cccc(-c2cn(C/C=C/COc3cc4c(cc3OC)C(=O)N3CCC[C@H]3C=N4)nn2)c1 | 71.4
21 | COc1cc2c(cc1OC/C=C/Cn1cc(-c3ccccc3)nn1)N=C[C@@H]1CCCN1C2=O | 77.8

test system: A-375; assay: Cell cycle arrest in human A375 cells assessed as accumulation at sub-G1 phase after 24 hrs by propidium iodide staining-based flow cytometry (reference value: 7.7 +/- 0.1%); assay type: functional; conditions: not given

Row | Structure (SMILES) | Activity [%]
22 | COc1ccc(-c2cn(C/C=C/COc3cc4c(cc3OC)C(=O)N3CCC[C@H]3C=N4)nn2)cc1 | 13.9
23 | COc1cccc(-c2cn(C/C=C/COc3cc4c(cc3OC)C(=O)N3CCC[C@H]3C=N4)nn2)c1 | 17.6
24 | COc1cc2c(cc1OC/C=C/Cn1cc(-c3ccccc3)nn1)N=C[C@@H]1CCCN1C2=O | 7

test system: A2058; assay: Cytotoxicity against human A2058 cells assessed as cell survival at 5 uM after 24 hrs by MTT assay relative to control; assay type: functional; conditions: A2058, 24 h, read-out: Survival; outline: as §1

Row | Structure (SMILES) | viability at 5 µM [%]
25 | COc1ccc(-c2cn(C/C=C/COc3cc4c(cc3OC)C(=O)N3CCC[C@H]3C=N4)nn2)cc1 | 49.2
26 | COc1cccc(-c2cn(C/C=C/COc3cc4c(cc3OC)C(=O)N3CCC[C@H]3C=N4)nn2)c1 | 62.8
27 | COc1cc2c(cc1OC/C=C/Cn1cc(-c3ccccc3)nn1)N=C[C@@H]1CCCN1C2=O | 53.3

test system: HEK-293T; assay: Cytotoxicity against human 293T cells assessed as cell survival at 5 uM after 24 hrs by MTT assay relative to control; assay type: functional; conditions: read-out: Survival; outline: as §1

Row | Structure (SMILES) | viability at 5 µM [%]
28 | COc1ccc(-c2cn(C/C=C/COc3cc4c(cc3OC)C(=O)N3CCC[C@H]3C=N4)nn2)cc1 | 40
29 | COc1cccc(-c2cn(C/C=C/COc3cc4c(cc3OC)C(=O)N3CCC[C@H]3C=N4)nn2)c1 | 40
30 | COc1cc2c(cc1OC/C=C/Cn1cc(-c3ccccc3)nn1)N=C[C@@H]1CCCN1C2=O | 78

test system: not listed separately; assay: Cytotoxicity against human RPMI7951 cells assessed as cell survival at 5 uM after 24 hrs by MTT assay relative to control; assay type: functional; conditions: RPMI-7951, 24 h, read-out: Survival; outline: as §1

Row | Structure (SMILES) | viability at 5 µM [%]
31 | COc1ccc(-c2cn(C/C=C/COc3cc4c(cc3OC)C(=O)N3CCC[C@H]3C=N4)nn2)cc1 | 80.1
32 | COc1cccc(-c2cn(C/C=C/COc3cc4c(cc3OC)C(=O)N3CCC[C@H]3C=N4)nn2)c1 | 87.2
33 | COc1cc2c(cc1OC/C=C/Cn1cc(-c3ccccc3)nn1)N=C[C@@H]1CCCN1C2=O | 79.1

test system: Ca9-22; assay: Cytotoxicity against human Ca9-22 cells assessed as cell survival at 5 uM after 24 hrs by MTT assay relative to control; assay type: functional; conditions: Ca9-22, 24 h, read-out: Survival; outline: as §1

Row | Structure (SMILES) | viability at 5 µM [%]
34 | COc1ccc(-c2cn(C/C=C/COc3cc4c(cc3OC)C(=O)N3CCC[C@H]3C=N4)nn2)cc1 | 84.1
35 | COc1cccc(-c2cn(C/C=C/COc3cc4c(cc3OC)C(=O)N3CCC[C@H]3C=N4)nn2)c1 | 97.5
36 | COc1cc2c(cc1OC/C=C/Cn1cc(-c3ccccc3)nn1)N=C[C@@H]1CCCN1C2=O | 61.2

test system: A-375; assay: Cytotoxicity against human A375 cells assessed as cell survival at 5 uM after 24 hrs by MTT assay relative to control; assay type: functional; conditions: A-375, 24 h, read-out: Survival; outline: as §1

Row | Structure (SMILES) | viability at 5 µM [%]
37 | COc1ccc(-c2cn(C/C=C/COc3cc4c(cc3OC)C(=O)N3CCC[C@H]3C=N4)nn2)cc1 | 69.2
38 | COc1cccc(-c2cn(C/C=C/COc3cc4c(cc3OC)C(=O)N3CCC[C@H]3C=N4)nn2)c1 | 58.3
39 | COc1cc2c(cc1OC/C=C/Cn1cc(-c3ccccc3)nn1)N=C[C@@H]1CCCN1C2=O | 69.6
